The test system of data set [1] is Hepatitis C virus. Nature of the data set: Inhibition of N-terminal His-tagged recombinant Hepatitis C virus subtype 1b NS5B Cdelta21 RNA dependent RNA polymerase expressed in Escherichia coli by liquid scintillation counting analysis. An outline of the steps:
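Dose-response with 8–12 concentrations, in duplicate in two independent experiments. IC50 obtained by nonlinear regression, means ± SD.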

The subject of data set [2] is Hepatitis C virus. The data set can be described thus: Antiviral activity against Hepatitis C virus subtype 1b infected in human HuH5.2 cells assessed as inhibition of virus-induced cytopathic effect. Format: functional, organism-based, Hepacivirus hominis. The settings on record: genotype 1b, Huh-5-2. The method in brief:
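Eight-step 1:2 dilution series, 72 h at 37 °C. Cells lysed and luciferase luminescence read, expressed as % of untreated controls. EC50 taken from the dose-response curve, means ± SD of at least three independent experiments.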
(Protection from cytopathic effect is a common read-out in antiviral testing.)

In data set [3] the test system is Hepatitis C virus. Nature of the data set: Antiviral activity against Hepatitis C virus subtype 1b infected in human Huh-9-13 cells assessed as inhibition of virus-induced cytopathic effect. Format: functional, organism-based, Hepacivirus hominis. The settings on record: genotype 1b.
Data set [4] has as its system Hepatitis C virus. Nature of the data set: Inhibition of N-terminal His-tagged recombinant Hepatitis C virus subtype 1b NS5B Cdelta21 RNA dependent RNA polymerase expressed in Escherichia coli at 50 uM by liquid scintillation counting analysis. The method in brief:
(§1)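 N-His-tagged NS5BCΔ21 (NIH1b), purified from E. coli DH5α on Ni-NTA, 100 ng per reaction. Reaction stopped with cold TCA/pyrophosphate, products filter-precipitated and scintillation-counted. Compound tested at 50 µM, activity relative to DMSO control.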

The test system of data set [5] is Hepatitis C virus. Nature of the data set: Inhibition of N-terminal His-tagged recombinant Hepatitis C virus subtype 1b N-terminal His-tagged expressed in Escherichia coli at 50 uM by liquid scintillation counting analysis relative to control. An outline of the steps: as §1
For data set [6], the system named is Hepatitis C virus. Nature of the data set: Inhibition of N-terminal His-tagged recombinant Hepatitis C virus subtype 1b N-terminal His-tagged expressed in Escherichia coli at non-toxic concentration by liquid scintillation counting analysis relative to control. The method in brief: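 Recombinant NS5B genotype 1b (NIH1b) was His-tagged, C-terminally truncated by 21 residues, expressed in E. coli DH5α and purified on Ni-NTA. Products were TCA-precipitated on filters and counted by scintillation relative to the DMSO control. Compounds were screened at 50 µM.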

The nature of data set [7]: Cytotoxicity against human HuH5.2 cells by MTS assay. It counts as cell-based, Huh-5-2. (Tetrazolium assays rely on reduction of a dye to a coloured formazan, in cell work by metabolically active cells.)
Data set [8] relates to Hepatitis C virus. The data set can be described thus: Binding affinity to Hepatitis C virus (isolate Con1) NS5B […] by surface plasmon resonance analysis. Set-up: species or system Hepacivirus hominis. Background: SPR reads the build-up and loss of mass on a sensor chip optically.
A short description of data set [9]: Selectivity index, ratio of CC50 for human HuH5.2 cells to EC50 for Hepatitis C virus subtype 1b. The settings on record: read-out: Ratio CC50/EC50. It counts as toxicity. The method in brief:
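Ratio of CC50 (MTS, 72 h) to EC50 (luciferase replicon read-out), both measured in parallel in Huh 5-2 replicon cells.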

The source of these data is ChEMBL document CHEMBL2321648, “Structure-based discovery of pyrazolobenzothiazine derivatives as inhibitors of hepatitis C virus replication” (J Med Chem, 2013).

Molecules are shown by their SMILES.

As a reminder, the IC50 is the concentration at which inhibition is half-maximal. The term EC50 denotes the midpoint of the concentration-response curve. As usually defined, the inhibition is the share of the control response that was lost under treatment. As a reminder, the CC50 is the concentration giving 50% cytotoxicity. A high value points to better tolerance by the cells. For orientation: Kd means the free concentration of one partner at which half of the binding sites on the other are occupied at equilibrium, for simple one-to-one binding. For orientation: EC90 means the concentration at which the effect reaches the 90% level.

Turning to `CS(=O)(=O)Nc1ccc(NC(=O)c2nn(-c3ccc([N+](=O)[O-])cc3)c3c2NS(=O)(=O)c2ccccc2-3)cc1`, the IC50 with Hepatitis C virus [1] is 7.7 µM. For the same compound, the EC50 in the data set on Hepatitis C virus [2] came out at 7.9 µM.
With `CN1c2c(C(=O)Nc3ccc(NS(C)(=O)=O)cc3)nn(-c3ccc(F)cc3)c2-c2ccccc2S1(=O)=O`, the EC50 in the data set with Hepatitis C virus [2] is 23 µM.
`CN1c2c(C(=O)Nc3ccc(NS(C)(=O)=O)cc3)nn(-c3ccccc3F)c2-c2ccccc2S1(=O)=O`: the half-maximal effective concentration (EC50) in the data set with Hepatitis C virus [2] amounted to 6.4 µM.
Regarding `CN1c2c(C(=O)Nc3ccc(NS(C)(=O)=O)cc3)nn(-c3cccc(F)c3)c2-c2ccccc2S1(=O)=O`, the concentration giving a half-maximal response (EC50) was found to be 7.5 µM in the data set with Hepatitis C virus [2] and 3.6 µM with Hepatitis C virus [3].
As to `CN1c2c(C(=O)Nc3ccc(NS(C)(=O)=O)cc3)nn(-c3cccc(N)c3)c2-c2ccccc2S1(=O)=O`, the inhibition at 50 µM with Hepatitis C virus [4] and in the data set on Hepatitis C virus [5] was 45.8% in each case. Besides, the EC50 in the data set on Hepatitis C virus [2] was 9.2 µM.
Turning to `COC(=O)c1nn(-c2cccc(F)c2)c2c1N(C)S(=O)(=O)c1ccccc1-2`, in the data set with Hepatitis C virus [6], the “inhibition (INH)” value was 40%. The values for the inhibition at 50 µM in the data set with Hepatitis C virus [4] and in the data set with Hepatitis C virus [5] were 10.6% and 11%, respectively. For the same compound, the half-maximal effective concentration (EC50) with Hepatitis C virus [2] was 172 µM.
The compound `CS(=O)(=O)Nc1ccc(NC(=O)c2nn(-c3cccc([N+](=O)[O-])c3)c3c2NS(=O)(=O)c2ccccc2-3)cc1` showed a CC50 in [7] above 220 µM. Moreover, the dissociation constant (Kd) in the data set on Hepatitis C virus [8] came out at 14 µM. Moreover, the inhibition at 50 µM with Hepatitis C virus [4] stood at 33.7%. Besides, in the data set with Hepatitis C virus [2], the concentration for a half-maximal effect (EC50) is above 220 µM and the concentration for an effect of 90% (EC90) was above 220 µM. The selectivity ratio in [9] was at least 1.
In the case of `CN1c2c(C(=O)Nc3ccc(N)cc3)nn(-c3cccc(F)c3)c2-c2ccccc2S1(=O)=O`, the inhibition at 50 µM with Hepatitis C virus [4] and with Hepatitis C virus [5] was 31.5% each time. For the same compound, in the data set on Hepatitis C virus [2], the EC50 is 19 µM.
Turning to `CN1c2c(C(=O)Oc3ccc(NS(C)(=O)=O)cc3)nn(-c3cccc(F)c3)c2-c2ccccc2S1(=O)=O`, the inhibition at 50 µM in the data set with Hepatitis C virus [4] is 21.4%; in the data set with Hepatitis C virus [5], 21%. The concentration for a half-maximal effect (EC50) with Hepatitis C virus [2] amounted to 88 µM.
On to `CN1c2c(C(=O)Nc3ccc(NS(C)(=O)=O)cc3)nn(-c3ccccc3N)c2-c2ccccc2S1(=O)=O`, for which the EC50 with Hepatitis C virus [2] stood at 26 µM.
Still for that read-out and setting: the figure for `CN1c2c(C(=O)Nc3ccc(NS(C)(=O)=O)cc3)nn(-c3ccc(N)cc3)c2-c2ccccc2S1(=O)=O` is 12 µM.
Regarding `CS(=O)(=O)Nc1ccc(NC(=O)c2nn(-c3ccccc3[N+](=O)[O-])c3c2NS(=O)(=O)c2ccccc2-3)cc1`, the CC50 in data set [7] is above 220 µM. The concentration giving a half-maximal response (EC50) in the data set with Hepatitis C virus [2] is 17.8 µM.
`CS(=O)(=O)Nc1ccc(NC(=O)c2nn(-c3ccccc3)c3c2NS(=O)(=O)c2ccccc2-3)cc1` had a CC50 in [7] above 239 µM. The half-maximal effective concentration (EC50) in the data set with Hepatitis C virus [2] stood at 14 µM.
